Compound activity (PubChem)
Calb FLC – affects C. albicans growth with fluconazole; 300,000 compounds, 0.57% hits; growth inhibition, % (test concentration not listed); C. albicans CaCi-2 (fluconazole-resistant clinical isolate) + fluconazole, Alamar Blue growth, 48 h;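 active = growth inhibition above about 58% in most replicates, limit read from the data, passing the limit was not always enough; inconclusive = exactly half the replicates above a set limit; inactive = most replicates below a set limit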;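 note: all wells also contain fluconazole at 8 µg/ml as a sub-toxic cotreatment; 0% = median of DMSO wells and 100% = median of geldanamycin control wells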
Insulin prom up – MIN6 insulin promoter up-regulation; MIN6 insulin promoter-GFP reporter, high-content imaging; hits give high values; z-score at 5 µM; 190,000 compounds, 0.3% hits;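 active = z-score above 3 at 5 µM with at least 500 cells counted in the well; inconclusive = wells under 500 cells, flagged as cytotoxic or low count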
MIN6 prolif – MIN6 beta-cell proliferation induction; MIN6 cells proliferation, ATPlite luminescence, 48 h; cells starved in 0.2% serum; 100% = growth in 10% serum; proliferation, % at 10 µM; 330,000 compounds, 0.29% hits;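 active = compounds whose signal lies at least 3.5 SD above the mean of all wells on their plate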;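 note: 0% = DMSO-treated cells in low-serum medium and 100% = 10% serum control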
m5-HT2A agonist – agonists of mouse serotonin 5-HT2A receptor (HTR2A); P35363; CHO-K1 mHTR2A beta-arrestin complementation, luminescence; percent of 30 µM serotonin response; activation, % at 7.6 µM; 360,000 compounds, 0.66% hits; AID 624169;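 active = activation above a run cutoff, the mean activation of all tested compounds plus 3 SD, cut at about 14% in these data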;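 note: 0% = plate median of compound wells and 100% = 30 µM serotonin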
SR-BI DiI-HDL act – SR-BI HDL lipid transfer activation; CHO ldlA[mSR-BI] cells, DiI-HDL uptake fluorescence, 3 h; 100 = double the neutral-control signal; activation, % at 12.5 µM; 320,000 compounds, 0.096% hits; AID 504775;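 active = mean replicate activation of at least 60% and every replicate at or above 60%; inconclusive = mean or all-replicate condition met, but not both; inactive = mean below 60% and not all replicates reaching 60%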;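 note: 0% = median plate neutral-control signal and 100% = twice that signal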
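Test system: SR-BI-overexpressing, LDLR-lacking CHO cells; Also added: labelled HDL, 10 µg/mL; Measured by: bottom-read cell fluorescence after medium removal, ex 550/em 595 nm; Timing: 3 h uptake period with compound, 37 °C; Buffer or medium: F12, 0.5% BSA, 25 mM HEPES; Doses: single compound concentration, delivered by pin transfer.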
SR-BI HDL uptake – mouse SR-BI HDL lipid transfer inhibition; ldlA[mSR-BI] CHO cells, DiI-HDL uptake fluorescence, 3 h; inhibition, % at 12.5 µM; 320,000 compounds, 0.96% hits; Q61009; AID 488896;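 active = mean replicate inhibition of at least 70% and a set share of replicates each scoring 70 or more; inconclusive = meets just one of the two criteria; inactive = fails both criteria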;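 note: 0% = median of neutral control wells and 100% = median of positive control wells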
Target sequence (Q61009 whole entry, looked up): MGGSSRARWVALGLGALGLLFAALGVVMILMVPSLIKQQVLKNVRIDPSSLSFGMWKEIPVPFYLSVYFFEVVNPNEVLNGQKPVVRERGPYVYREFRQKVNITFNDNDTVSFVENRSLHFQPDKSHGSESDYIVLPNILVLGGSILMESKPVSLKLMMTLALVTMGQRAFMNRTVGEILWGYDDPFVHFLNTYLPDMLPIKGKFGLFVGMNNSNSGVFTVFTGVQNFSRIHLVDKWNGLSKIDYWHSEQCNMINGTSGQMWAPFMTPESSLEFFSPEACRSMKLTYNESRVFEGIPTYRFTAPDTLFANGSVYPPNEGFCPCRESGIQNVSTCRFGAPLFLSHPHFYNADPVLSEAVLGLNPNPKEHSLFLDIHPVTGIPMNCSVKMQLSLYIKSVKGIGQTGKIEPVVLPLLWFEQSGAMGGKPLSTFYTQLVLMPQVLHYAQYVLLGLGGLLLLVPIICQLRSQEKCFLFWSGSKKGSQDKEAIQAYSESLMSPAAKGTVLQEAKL
* = called active by the depositor; ? = inconclusive; . = not tested or not shown. Only some compounds are listed: those with a hit (about 2.4% of all), similar ones and a draw of the others.

SMILES	Calb FLC	Insulin prom up	MIN6 prolif	m5-HT2A agonist	SR-BI DiI-HDL act	SR-BI HDL uptake
COc1ccc(N2CCC(CNC(=O)Nc3ccc(OC)cc3OC)C2)cc1 (configuration not stated)	11	0.48	-1	-5	-96	96*
COc1ccc(NC(=O)c2cc(C)cc(C)c2)cc1[N+](=O)[O-]	-16	-0.06	0	4	-80	80*
CC(=O)c1ccc(NC(=O)C(C)Sc2nnc(C3CC3)n2C2CC2)cc1 (configuration not stated)	.	.	-1	-2	-76	76*
CCN(C)C1CN(Cc2cn(CCCC(=O)OC)nn2)S(=O)(=O)C1 (configuration not stated)	.	.	.	-22	.	.
CCOc1ccc(CNC(=O)CCCc2cn(C)c3ccccc23)cc1OC	-3	0.92	-1	-2	-34	34
Cc1cccc(C(=O)CC(=O)c2cc(Cl)ccc2O)c1	98*	.	-5	-5	.	30
CCOCCn1c(=NC(=O)/C=C/c2ccccc2Cl)sc2cc(NC(C)=O)ccc21	-7	0.16	-1	-1	-71	71*
O=C(C[C@H]1CC[C@@H](NC(=O)Nc2ccc3c(c2)OCO3)[C@@H](CO)O1)NCc1ccccc1	.	.	.	-5	.	.
O=C(NC(=S)Nc1ccccc1N1CCCC1)c1ccc(F)cc1	1	0.28	-4	-4	-34	34
O=C1CCC/C=C/C[C@H](CC(=O)N(CCO)Cc2ccccc2)C(=O)N[C@@H](Cc2ccccc2)CO1	.	.	-5	-2	20	-20
CCN(CC)C(=O)Cn1cc(C(=O)C(=O)Nc2ccc3c(c2)OCCO3)c2ccccc21	1	.	-1	-12	-77	77*
CCOC(=O)c1c(C)[nH]c(C(=O)COC(=O)c2ccc(N3CCCC3=O)cc2)c1C	-3	1.4	0	-2	63*	-63
Cn1c(CSc2ncn[nH]2)nc2ccccc21	-9	.	-1	-5	68*	-68
C[C@H](CO)N1C[C@H](C)[C@@H](CN(C)C(=O)Nc2ccc(C(F)(F)F)cc2)Oc2c(NC(=O)Nc3ccccc3)cccc2C1=O	.	.	-4	3	-43	43
CCOC(=O)c1cccc2c1-c1ccccc1/C2=N/O	24	0.46	-2	-6	-7	7
CCCCn1c(N)c(Sc2ccc(Cl)cc2)c(=O)[nH]c1=O	12	.	-2	2	-8	8
CCOc1ccc(NC(=O)CN(C)C(=O)c2cc([N+](=O)[O-])ccc2Sc2ccccc2)cc1OCC	.	.	.	-1	-77	77*
COc1cccc(/C=N/Nc2ncnc(Cl)c2N)c1O	0	?	-6	6	-10	10
O=C(Nc1ccnn1C1CCN(Cc2ccc(CO)o2)CC1)c1cccc(F)c1	.	.	.	1	.	.
O=C1C(Cc2ccccc2)Nc2ncnc(N3CCN(c4ccccc4)CC3)c2N1Cc1ccc(Cl)cc1 (configuration not stated)	2	.	-4	-27	-3	3
COc1ccccc1-c1cccc(-c2nc(C(=O)Nc3nccs3)cc3c2[C@@H](CCO)N(C(=O)CC2CC2)C3)c1	.	.	.	3	.	.
O=[N+]([O-])c1ccc(/C=N/NC(=S)Nc2ccc(Cl)cc2Cl)s1	107*	0.07	-6	-5	.	.
N#CCC(=O)Nc1ccc(C(=O)N2CCN(c3ccccn3)CC2)cc1	3	.	0	8	.	.
O=C(NNc1ccc(Cl)cc1)C1CCC1	85*	-0.55	1	2	32	-32
CCCN1C(=O)/C(=C/c2c(N3CCNC(=O)C3CC(=O)OC)nc3c(C)cccn3c2=O)SC1=S (configuration not stated)	.	6.5*	.	.	.	.
SMILES	Calb FLC	Insulin prom up	MIN6 prolif	m5-HT2A agonist	SR-BI DiI-HDL act	SR-BI HDL uptake
Nc1[nH]c(C(=O)c2ccccc2)c(-c2ccc(Cl)cc2Cl)c1C(=O)c1ccc(Cl)c(Cl)c1	.	.	.	-1	.	.
Cn1cnnc1SCc1ccc(C(=O)N/N=C(/CCC(=O)O)c2ccc(C(C)(C)C)cc2)cc1	.	.	.	13	-4	4
c1ccc(Nc2nc(N3CCOCC3)nc(N3CCOCC3)n2)cc1	16	0.02	1	3	-35	35
Cc1ccc(CNC(=O)c2ccc(N3CCC4(CC3)CC(c3cccc(Br)c3)=NO4)c(N)c2)cc1	-10	.	-8	0	-85	85*
Oc1ccccc1Nc1nc(-c2ccccc2O)nc2ccccc12	13	.	2	-2	-93	93*
CCOc1ccccc1N1CCN(CC(O)COC2CCCc3ccccc32)CC1 (configuration not stated)	83*	.	0	-13	.	.
COc1ccc(CC(=O)Nc2ccc(F)c(F)c2F)cc1S(=O)(=O)N1CCOCC1	.	.	-1	1	-25	25
CCN(CC)S(=O)(=O)c1ccc(NC(=O)c2ccc(Sc3nncn3C)c([N+](=O)[O-])c2)cc1	3	-0.67	0	-5	-17	17
Cc1csc(SCC(=O)Nc2cc([N+](=O)[O-])ccc2F)n1	.	.	-3	-2	-7	7
COc1cccc(N2CCN(S(=O)(=O)c3ccc(-c4coc(C)n4)cc3)CC2)c1	6	.	2	5	1	-1
COc1ccc(NC(=O)c2ccccc2OCc2ccc(F)cc2)c(OC)c1	9	.	-3	5	-94	94*
C=CCc1c(C)nc(-c2ccccc2)nc1Nc1ccccc1O	-8	-1.8	-5	-3	-101	101*
COc1ccccc1C(=O)OCc1c(-c2ccccc2)ncc2ccccc12	.	.	-5	-3	-8	8
Cc1cc(C)nc(SCC(=O)N/N=C/c2cc(C)n(-c3ccccc3C)c2C)n1	1	-0.01	0	-5	-85	85*
CC(=O)c1cccc(NC(=O)CSc2n[nH]c(=O)n2C2CC2)c1	.	.	-1	5	15	-15
Cn1cccc1C(=O)NC(=O)COC(=O)c1cc(S(=O)(=O)N2CCCCC2)ccc1Cl	5	-0.39	-2	1	-81	81*
COc1ccc(N2CCN(CC(=O)Nc3ncc(C)s3)CC2)cc1	14	.	-6	-7	7	-7
CC(C)(C)c1ccc(OCC(O)CN2CCN(c3ccccn3)CC2)cc1 (configuration not stated)	4	.	-3	6	-5	5
Cc1ccc(NC(=O)c2ccc([N+](=O)[O-])o2)cc1C	117*	-1.7	-6	-2	-34	34
CCOC(=O)c1c(NC(=O)C2Cc3ccccc3C(=O)O2)sc2c1CCCC2 (configuration not stated)	104*	.	-4	3	-40	40
Cc1noc(C)c1CSCC(=O)Nc1cc(S(=O)(=O)N2CCOCC2)ccc1OCC(F)(F)F	-5	.	-3	-4	9	-9
O=C(NNC(=S)NC(=O)c1ccco1)c1ccc(NC(=O)c2ccccc2)cc1	-13	0.17	-4	2	-41	41
NC(=S)n1[nH]c(-c2ccccc2)c(N=Nc2ccccc2C(=O)N2CCOCC2)c1=O	100*	-0.17	2	-4	0	0
